Experimental findings from ChEMBL document CHEMBL1806409, “Design, synthesis and biological evaluation of novel 4-thiazolidinones containing indolin-2-one moiety as potential antitumor agent” (Eur J Med Chem, 2011) are described below.

A word on the IC50: it is the concentration needed to halve the response being measured.

One assay concerns SMMC-7721. Kind of assay: Cytotoxicity against human SMMC7721 cells assessed as cell growth inhibition after 72 hrs by MTT assay. In kind it is functional, cell-based. The note with it: SMMC-7721, 72 h. The method, boiled down: (§1)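 Cancer lines grown in MEM with 10% FBS. About 4 × 10³ cells/well were seeded in MEM and incubated 24 h at 37 °C, 5% CO₂. Compounds were then added at final concentrations and exposure ran 72 h. MTT was added for 4 h at 37 °C and formazan dissolved in DMSO. Absorbance was read at 492 nm against a 630 nm reference. IC50 is the average of three determinations.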
A general note: Formazan colour is commonly taken as a measure of viable cells.

For assay [1], the system named is WI-38. Kind of assay: Cytotoxicity against human WI38 cells assessed as cell growth inhibition after 72 hrs by MTT assay. In kind it is cell-based. The settings on record: WI-38, 72 h. The method, boiled down:
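WI-38 normal human fetal lung fibroblasts were seeded at about 4 × 10³ cells/well and held 24 h at 37 °C, 5% CO₂, then exposed to compounds for 72 h. MTT was given for 4 h at 37 °C and formazan dissolved in DMSO. A492 was read with a 630 nm reference, and IC50 was averaged from three runs.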

The subject of a further assay is NCI-H460. Kind of assay: Cytotoxicity against human H460 cells assessed as cell growth inhibition after 72 hrs by MTT assay. In kind it is functional, cell-based. The note with it: NCI-H460, 72 h. The method, boiled down:
as §1

The next assay concerns MDA-MB-231. Kind of assay: Cytotoxicity against human MDA-MB-231 cells assessed as cell growth inhibition after 72 hrs by MTT assay. The note with it: MDA-MB-231, 72 h. It counts as functional, cell-based. The method, boiled down: as §1
The subject of assay [2] is HT-29. Kind of assay: Cytotoxicity against human HT-29 cells assessed as cell growth inhibition after 72 hrs by MTT assay. It counts as functional, cell-based. The settings on record: HT-29, 72 h. The method, boiled down: as §1
For assay [3], the system named is WI-38. Put plainly: Selectivity index, ratio of IC50 for human WI38 cells to IC50 for human H460 cells. In kind it is functional. The method, boiled down:
(§2)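 The index is the IC50 in WI-38 normal fibroblasts divided by the IC50 in the cancer line (H460 or HT-29). Each IC50 comes from a 72 h MTT growth-inhibition assay averaged over three determinations.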

Assay [4] relates to HT-29. Kind of assay: Selectivity index, ratio of IC50 for human WI38 cells to IC50 for human HT-29 cells. It counts as functional. The method in brief: as §2

For `CCN(CC)CCCn1c(=O)c(=Cc2ccc3c(c2)OCO3)s/c1=C1\C(=O)Nc2ccc(F)cc21` (mixture of isomers), the IC50 in the assay with SMMC-7721 turned out to be 1950 nM; in the assay on WI-38 [1], 6980 nM; in the assay with NCI-H460 it was 75 nM; in the assay with MDA-MB-231, 770 nM; with HT-29 [2], 25 nM. Further, the “Ratio IC50” value came out at 93 with WI-38 [3] and 279 in the assay on HT-29 [4].
With `CCN(CC)CCCn1c(=O)c(=Cc2ccc3c(c2)OCO3)s/c1=C1\C(=O)Nc2cc(F)ccc21` (mixture of isomers), the IC50 with SMMC-7721 came to 4020 nM; in the assay on WI-38 [1] it was 8300 nM; in the assay on NCI-H460, 1910 nM; in the assay with MDA-MB-231, 4130 nM; with HT-29 [2] it was 190 nM.
Regarding `CCN(CC)CCCn1c(=O)c(=Cc2ccc3c(c2)OCO3)s/c1=C1\C(=O)Nc2ccc(Cl)cc21` (mixture of isomers), the IC50 in the assay with SMMC-7721 amounted to 3120 nM; in the assay on WI-38 [1] it was 3320 nM; in the assay on NCI-H460 it was 1000 nM; in the assay on MDA-MB-231 it was 3130 nM; in the assay on HT-29 [2] it was 437 nM.
